Source: publication PMC5930004 (European journal of medicinal chemistry, 2018)
Entries after “also recorded” stand apart in the source; their conditions may differ.

Legend:
recombinant human TDP2 = target: T1, recombinant human TDP2 (Homo sapiens, UniProt O95551); assay: Recombinant TDP2 assay; assay type: biochemical; details: inactive, i.e. IC50 >111 μM
T1 sequence (O95551 1-362): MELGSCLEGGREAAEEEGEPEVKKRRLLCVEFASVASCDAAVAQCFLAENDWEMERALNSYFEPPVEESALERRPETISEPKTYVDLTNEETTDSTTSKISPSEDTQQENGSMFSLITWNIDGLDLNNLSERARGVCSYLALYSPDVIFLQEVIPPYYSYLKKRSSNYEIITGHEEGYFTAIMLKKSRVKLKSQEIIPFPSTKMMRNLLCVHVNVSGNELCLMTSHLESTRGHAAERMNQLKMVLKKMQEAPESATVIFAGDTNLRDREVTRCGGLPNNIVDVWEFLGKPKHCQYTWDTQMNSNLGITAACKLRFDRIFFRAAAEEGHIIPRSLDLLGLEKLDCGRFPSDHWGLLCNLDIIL

TOP1 [1] = target: T2, TOP1 (Homo sapiens, UniProt P11387); assay: TOP1-mediated relaxation assay; assay type: biochemical; details: 25 μM concentration
T2 sequence (P11387 1-765): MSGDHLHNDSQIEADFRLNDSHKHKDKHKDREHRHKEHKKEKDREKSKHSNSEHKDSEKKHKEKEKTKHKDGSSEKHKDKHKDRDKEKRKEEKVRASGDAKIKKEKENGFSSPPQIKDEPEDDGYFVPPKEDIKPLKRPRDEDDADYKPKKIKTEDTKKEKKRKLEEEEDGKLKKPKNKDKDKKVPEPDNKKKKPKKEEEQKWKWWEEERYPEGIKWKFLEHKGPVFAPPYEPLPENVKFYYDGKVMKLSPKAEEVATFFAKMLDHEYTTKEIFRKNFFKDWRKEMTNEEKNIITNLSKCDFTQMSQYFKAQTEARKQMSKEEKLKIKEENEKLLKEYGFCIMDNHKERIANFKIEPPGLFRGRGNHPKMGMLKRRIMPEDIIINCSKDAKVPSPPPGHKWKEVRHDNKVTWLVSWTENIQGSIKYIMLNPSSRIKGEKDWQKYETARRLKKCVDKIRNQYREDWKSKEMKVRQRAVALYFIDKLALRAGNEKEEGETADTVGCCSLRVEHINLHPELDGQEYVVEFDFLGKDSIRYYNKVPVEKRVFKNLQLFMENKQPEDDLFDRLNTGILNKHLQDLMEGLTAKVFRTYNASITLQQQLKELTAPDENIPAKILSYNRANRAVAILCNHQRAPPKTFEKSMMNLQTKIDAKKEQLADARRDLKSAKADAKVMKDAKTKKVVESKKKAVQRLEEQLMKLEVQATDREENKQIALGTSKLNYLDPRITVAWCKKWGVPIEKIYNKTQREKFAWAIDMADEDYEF

TOP1 [2] = target: T2, TOP1; assay: TOP1-mediated DNA cleavage assay; assay type: biochemical; details: up to 100 μM
recombinant TDP1 = recombinant TDP1 (Homo sapiens, UniProt Q9NUW8); assay: Recombinant TDP1 assay; assay type: biochemical; details: highest concentration tested 111 μM
Chain of recombinant TDP1 (Q9NUW8 whole entry, species assumed): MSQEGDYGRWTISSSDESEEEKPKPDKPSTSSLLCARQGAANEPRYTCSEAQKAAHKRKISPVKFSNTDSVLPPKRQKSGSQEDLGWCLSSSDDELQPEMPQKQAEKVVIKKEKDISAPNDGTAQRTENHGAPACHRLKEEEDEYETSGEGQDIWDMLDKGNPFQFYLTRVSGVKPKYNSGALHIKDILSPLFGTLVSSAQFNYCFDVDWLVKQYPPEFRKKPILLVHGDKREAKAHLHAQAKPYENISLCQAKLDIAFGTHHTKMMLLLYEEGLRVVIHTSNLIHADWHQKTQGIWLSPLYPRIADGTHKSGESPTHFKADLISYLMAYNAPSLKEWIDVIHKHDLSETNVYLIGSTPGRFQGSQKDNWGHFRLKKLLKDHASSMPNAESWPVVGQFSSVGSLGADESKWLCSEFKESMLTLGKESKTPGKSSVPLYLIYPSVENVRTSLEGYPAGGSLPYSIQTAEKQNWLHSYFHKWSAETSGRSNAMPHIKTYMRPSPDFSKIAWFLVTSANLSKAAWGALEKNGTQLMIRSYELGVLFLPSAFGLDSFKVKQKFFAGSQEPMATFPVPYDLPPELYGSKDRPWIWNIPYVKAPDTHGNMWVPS
How it was run: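 Test compound was run as six or eight three-fold dilutions from 111 μM down to 0.46 μM or 0.051 μM against recombinant TDP1. Reactions were stopped with 1 volume of gel loading buffer (99.5% formamide, 5 mM EDTA, xylene cyanol, bromophenol blue) and resolved by 16% denaturing PAGE. Dried gels were phosphorimaged and quantified by densitometry.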

TOP2 = assay: TOP2-mediated relaxation assay; assay type: biochemical; details: 25 μM concentration
[3] = target: TOP2-DNA covalent cleavage complexes (TOP2cc) in CCRF-CEM cells (Homo sapiens, UniProt P11388); assay: In vivo complex of enzyme; assay type: cell-based; details: 2 h treatment, up to 50 μM
Chain of TOP2-DNA covalent cleavage complexes (TOP2cc) in CCRF-CEM cells (P11388 whole entry, one chain of several): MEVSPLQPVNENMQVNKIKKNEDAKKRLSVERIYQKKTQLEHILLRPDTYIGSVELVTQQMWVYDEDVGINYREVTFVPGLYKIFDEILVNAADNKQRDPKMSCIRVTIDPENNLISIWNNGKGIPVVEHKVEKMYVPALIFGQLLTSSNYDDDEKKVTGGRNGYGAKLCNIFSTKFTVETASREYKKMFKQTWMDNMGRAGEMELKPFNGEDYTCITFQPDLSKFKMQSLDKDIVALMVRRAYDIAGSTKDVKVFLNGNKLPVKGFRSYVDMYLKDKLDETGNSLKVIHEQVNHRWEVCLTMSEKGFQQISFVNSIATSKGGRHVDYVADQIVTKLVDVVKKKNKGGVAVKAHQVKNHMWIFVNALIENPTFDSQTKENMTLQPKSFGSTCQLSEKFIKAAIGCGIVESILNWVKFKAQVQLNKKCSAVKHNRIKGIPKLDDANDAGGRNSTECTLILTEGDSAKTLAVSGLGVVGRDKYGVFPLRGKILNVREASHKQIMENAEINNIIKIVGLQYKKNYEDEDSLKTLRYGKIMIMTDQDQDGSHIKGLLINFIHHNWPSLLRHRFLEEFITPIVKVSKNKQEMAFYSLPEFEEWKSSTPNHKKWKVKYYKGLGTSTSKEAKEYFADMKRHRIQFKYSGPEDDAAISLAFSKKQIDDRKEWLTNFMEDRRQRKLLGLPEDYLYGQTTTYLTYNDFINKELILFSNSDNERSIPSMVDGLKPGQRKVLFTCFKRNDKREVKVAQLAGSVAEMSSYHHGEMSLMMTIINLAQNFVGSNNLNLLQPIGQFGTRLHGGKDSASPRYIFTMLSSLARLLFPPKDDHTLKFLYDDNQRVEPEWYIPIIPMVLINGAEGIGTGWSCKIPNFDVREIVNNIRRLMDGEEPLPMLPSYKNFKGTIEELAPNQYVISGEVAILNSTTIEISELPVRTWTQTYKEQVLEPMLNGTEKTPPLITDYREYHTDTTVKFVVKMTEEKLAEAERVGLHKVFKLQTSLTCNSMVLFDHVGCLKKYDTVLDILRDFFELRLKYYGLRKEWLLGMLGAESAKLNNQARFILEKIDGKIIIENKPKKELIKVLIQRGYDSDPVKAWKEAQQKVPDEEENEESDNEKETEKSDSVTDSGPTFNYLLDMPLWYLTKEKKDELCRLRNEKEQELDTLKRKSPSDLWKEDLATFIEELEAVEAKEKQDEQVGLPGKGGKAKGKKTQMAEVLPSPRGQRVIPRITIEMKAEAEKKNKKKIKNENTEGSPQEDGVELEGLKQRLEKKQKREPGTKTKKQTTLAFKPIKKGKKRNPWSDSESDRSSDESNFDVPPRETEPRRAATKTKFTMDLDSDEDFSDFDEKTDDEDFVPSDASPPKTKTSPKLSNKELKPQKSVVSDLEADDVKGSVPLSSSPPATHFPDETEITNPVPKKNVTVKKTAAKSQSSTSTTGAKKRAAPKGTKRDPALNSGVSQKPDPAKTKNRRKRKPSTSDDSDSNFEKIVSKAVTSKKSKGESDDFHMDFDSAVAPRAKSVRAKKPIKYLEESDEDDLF
How it was run: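 CCRF-CEM cells (60 × 10^5) exposed to test compound for 2 h, then lysed with 1% Sarkosyl. DNA was isolated, and TOP2–DNA covalent complexes were detected by Western slot blot using a mouse anti-human TOP2α antibody.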

| Structure (SMILES) | TDP2 inhibitory activity (in words) (recombinant human TDP2) | TOP1 relaxing activity inhibition (in words) (TOP1 [1]) | TDP1 inhibition (in words) (recombinant TDP1) | TOP2 relaxing activity inhibition (in words) (TOP2) | other results |
| --- | --- | --- | --- | --- | --- |
| Cc1oc2c(c1C(=O)Oc1ccc3ccccc3c1)C(=O)c1ncccc1C2=O [Compound 40, 2-Naphthalenyl 2-methyl-4,9-dioxo-4,9-dihydrofuro[2,3-g]quinoline-3-carboxylate] | inactive | – | – | – | – |
| CCOC(=O)c1noc2c1C(=O)c1ncccc1C2=O [Compound 73, Ethyl 4,9-dioxo-4,9-dihydroisoxazolo[5,4-g]quinoline-3-carboxylate] | – | do not have inhibitory potency; also recorded: no activity | no activity | do not have inhibitory potency; also recorded: no activity | TOP1-mediated DNA cleavage, formation of covalent TOP1-DNA complex (in words) (TOP1 [2]): do not have inhibitory potency |
| CCOC(=O)c1n[nH]c2c1C(=O)c1cccnc1C2=O [Compound 76, Ethyl 4,9-dioxo-4,9-dihydro-1H-pyrazolo[4,3-g]quinoline-3-carboxylate] | inactive | – | – | – | – |
| Cc1oc2c(c1C(=O)Oc1ccc3c(c1)OCO3)C(=O)c1ncccc1C2=O [Compound 49, Benzo[d][1,3]dioxol-5-yl 2-methyl-4,9-dioxo-4,9-dihydrofuro[2,3-g]quinoline-3-carboxylate] | inactive | – | – | – | – |
| CCOC(=O)c1c(C)[nH]c2c1C(=O)c1cccnc1C2=O [Compound 70, ethyl 2-methyl-4,9-dioxo-4,9-dihydro-1H-pyrrolo[3,2-g]quinoline-3-carboxylate] | inactive | – | – | – | – |
| CCOC(=O)c1c(C)oc2c1C(=O)c1ncccc1C2=O [Compound 1, Ethyl 2-methyl-4,9-dioxo-4,9-dihydrofuro[2,3-g]quinoline-3-carboxylate] | – | did not inhibit | did not inhibit | did not inhibit | – |
| CCOC(=O)c1c2c(n(C)c1C)C(=O)c1ncccc1C2=O [Compound 72, ethyl 1,2-dimethyl-4,9-dioxo-4,9-dihydro-1H-pyrrolo[3,2-g]quinoline-3-carboxylate] | inactive | – | – | – | – |
| CCOC(=O)c1n[nH]c2c1C(=O)c1ncccc1C2=O [Compound 75, Ethyl 4,9-dioxo-4,9-dihydro-1H-pyrazolo[3,4-g]quinoline-3-carboxylate] | inactive | – | – | – | – |
| Cc1oc2c(c1C(=O)Oc1ccc(C(=O)c3ccccc3)cc1)C(=O)c1ncccc1C2=O [Compound 46, 4-Benzoylphenyl 2-methyl-4,9-dioxo-4,9-dihydrofuro[2,3-g]quinoline-3-carboxylate] | inactive | – | – | – | – |
| CCOC(=O)c1noc2c1C(=O)c1cccnc1C2=O [Compound 74, Ethyl 4,9-dioxo-4,9-dihydroisoxazolo[4,5-g]quinoline-3-carboxylate] | – | do not have inhibitory potency; also recorded: no activity | no activity | do not have inhibitory potency; also recorded: no activity | Induction of TOP2cc formation (ICE assay, in words) [3]: unable to induce the formation of TOP2cc; TOP1-mediated DNA cleavage, formation of covalent TOP1-DNA complex (in words) (TOP1 [2]): do not have inhibitory potency |
